PAFAH2 FP inh = inhibitors of human PAFAH2 | Q99487 | recombinant PAFAH2, FP-rhodamine activity probe, fluorescence polarization | inhibition, % at 3.39 µM | hit rate 0.99% among 340,000;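 active = inhibition above the mean over all tested compounds plus 3 SD, cut at about 30% in these data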;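 also: inhibitors block probe labeling of enzyme so polarization drops; 0% = enzyme with DMSO and 100% = wells lacking PAFAH2 protein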
PAFAH1B3 inh = PAFAH1B3 (human) inhibition | Q15102 | recombinant PAFAH1B3, FP-rhodamine probe, fluorescence polarization | inhibition, % at 3.39 µM | hit rate 0.28% among 340,000;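 active = inhibition above the screen-wide average of all tested compounds plus 3 SD, cut at about 25% in these data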;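 also: 0% = enzyme with DMSO only and 100% = wells lacking PAFAH1B3 protein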
Target sequence (Q15102 whole entry, looked up): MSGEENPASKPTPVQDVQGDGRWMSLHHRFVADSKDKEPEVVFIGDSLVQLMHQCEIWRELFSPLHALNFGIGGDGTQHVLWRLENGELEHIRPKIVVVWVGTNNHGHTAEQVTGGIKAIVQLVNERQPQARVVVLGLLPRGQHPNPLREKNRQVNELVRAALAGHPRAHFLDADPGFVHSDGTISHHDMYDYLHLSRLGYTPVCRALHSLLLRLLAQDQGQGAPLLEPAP
PAFAH1B2 inh = PAFAH1B2 (human) inhibition; P68402; recombinant PAFAH1B2, FP-rhodamine activity probe, fluorescence polarization; inhibition, % at 3.39 µM; hit rate 1.2% among 340,000;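 active = inhibition above the mean of all tested compounds plus 3 SD, cut at about 24% in these data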;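 also: 0% = enzyme with DMSO and 100% = wells lacking PAFAH1B2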
Target sequence (P68402 whole entry, looked up): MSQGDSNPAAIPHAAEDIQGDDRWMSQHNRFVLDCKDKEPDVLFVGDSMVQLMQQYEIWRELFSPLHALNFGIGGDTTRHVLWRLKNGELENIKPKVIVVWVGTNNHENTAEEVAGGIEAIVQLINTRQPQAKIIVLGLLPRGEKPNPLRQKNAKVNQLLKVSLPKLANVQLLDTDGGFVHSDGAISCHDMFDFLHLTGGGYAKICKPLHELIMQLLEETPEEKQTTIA
Apaf-1 inh = human Apaf-1 inhibition; O14727; reconstituted apoptosome caspase-3 activity, DEVD-Rh110 fluorescence; inhibition, % at 20 µM; hit rate 0.71% among 330,000; active = inhibition of at least 40% at 20 µM;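 also: plate controls were DMSO wells for no effect and DEVD-CHO caspase inhibitor wells for full effect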
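Material: biochemical Apaf-1 apoptosome reconstitution. Medium: Hepes buffer, pH 7.5. Also added: cytochrome c activation, bis-DEVD rhodamine 110 substrate. Timing: 30 min compound preincubation, 50 min activation, room temperature. Measured by: rhodamine 110 fluorescence at Ex 480/Em 540 nm.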
TDP2 absorb = blocks human TDP2 phosphodiesterase activity; hit rate 0.34% among 370,000; inhibition, % at 12.8 µM; recombinant TDP2, T5PNP hydrolysis, p-nitrophenol absorbance 415 nm; O95551; AID 720702;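 active = inhibition above the mean of all tested compounds plus 3 SD, set per campaign, cut at about 25% in these data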;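 also: 0% = DMSO with enzyme and 100% = buffer with substrate but no TDP2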
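test system = human TDP2 enzyme | input = TDP2 enzyme at 120 nM final | medium = 50 mM Tris-HCl pH 7.5 with Mg2+, KCl, DTT, BSA | also added = T5PNP substrate, 5 mM | times = 2 h at 37 °C | technique = epi absorbance | benchmarks = high control without enzyme, low control DMSO plus TDP2 | replication = each compound tested once, singlicate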
PAFAH2 confirm = confirmation of human PAFAH2 inhibitors | inhibition, % at 3.39 µM | hit rate 65% among 2,300 | shares compounds with PAFAH2 FP inh | recombinant PAFAH2, FP-rhodamine activity probe, fluorescence polarization;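 active = mean inhibition over three repeats above a set limit taken from the earlier primary screen, cut at about 30% in these data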;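 also: inhibitor blocks binding of rhodamine activity probe so polarization falls; 0% = enzyme with DMSO and 100% = wells lacking PAFAH2 protein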
* hit, by the source's call; · = not tested or not shown. In the library only some 2.3% were active in any assay of this set; here they are far more common.

SMILES	PAFAH2 FP inh	PAFAH1B3 inh	PAFAH1B2 inh	Apaf-1 inh	TDP2 absorb	PAFAH2 confirm
O=C(COC(=O)/C=C/c1ccc(F)cc1)NCc1cccs1	62*	5	2	-6	-6	47*
Cc1ccc(S(=O)(=O)Nc2c(O)c3ccccc3oc2=O)cc1C	43*	4	11	6	7	25
Cc1[nH]c(C)c(S(=O)(=O)N(Cc2ccccc2)C(C)(C)C)c1C(=O)N1CCCC1	2	5	4	12	10	·
CCOc1ncccc1C(=O)OCc1nnc(-c2ccccc2)o1	47*	7	1	3	1	45*
CC(NC(=O)COC(=O)/C=C/c1cccc(F)c1)c1ccccc1 (stereo unspecified)	46*	0	9	-2	1	34*
COC(=O)c1ccc(CN2C(=O)[C@]3(OCCC=C[C@H]3C)c3cc(OC)ccc32)cc1	·	·	·	·	-4	·
Cn1c(SCc2ccc(C(C)(C)C)cc2)nnc1-c1ccco1	·	·	·	·	1	·
COc1ccccc1/C=C/C(=O)OCC(=O)NC1CC1	64*	8	3	-5	-11	64*
CCN(C(=O)COC(=O)/C=C/c1ccc(F)cc1)C1CCCCC1	-3	4	3	4	-8	·
CN(C)c1nc(Oc2ccc(C(=O)OCC(=O)Nc3ccccc3)cc2)nc(N(C)C)n1	90*	0	1	13	-8	76*
COc1ccc(N2C(=O)[C@@H]3[C@H](C2=O)[C@H]2c4ccccc4C=CN2[C@@H]3C(C)=O)cc1	-5	17	3	·	16	·
Cc1ccc(NC(=O)COC(=O)/C=C/c2ccc(Br)o2)cc1S(=O)(=O)N(C)C	64*	-1	-3	5	0	59*
Cc1cccc(NC(=O)COC(=O)c2ccc3c(c2)OCO3)c1C	40*	10	2	7	-9	42*
Cc1ccc(CNC(=O)COC(=O)CN2C(=O)C3CC=CCC3C2=O)cc1 (stereo unspecified)	37*	12	5	6	-1	20
COc1cc(/C=C/C(=O)OCC(=O)Nc2cc(S(=O)(=O)N3CCCC3)ccc2Cl)cc(OC)c1OC	31*	6	0	3	9	26
COc1cc(C(=O)Nc2c(C(=O)O)[nH]c3ccccc23)cc(OC)c1OC	1	6	8	10	0	·
CCOc1ccc(C(=O)NCC(=O)OCc2nnc(-c3ccccc3)o2)cc1OCC	60*	4	2	-5	-18	53*
CCN1CCN(c2ccc(NC(=O)c3ccc(Br)o3)cc2)CC1	0	9	-1	6	-6	·
O=c1oc(-c2cccs2)nc2scc(-c3cccs3)c12	-1	-4	3	19	-7	·
Nc1ncccc1C(=O)OCC(=O)NC1CCCCCC1	42*	9	5	-2	5	25
CCN1CCN(Cc2c(O)ccc3c2O/C(=C\C=C\c2ccccc2)C3=O)CC1	36*	-3	0	14	1	32*
O=C(COC(=O)c1ccccc1)NC1CCCC1	73*	6	8	6	-2	58*
COc1cccc(/C=C/C(=O)OCC(=O)Nc2cccc(S(=O)(=O)NC3=NCCCCC3)c2)c1	50*	8	5	13	-1	42*
COc1ccc(C(=O)CSc2nnc(-c3n[nH]c4c3CCC4)n2N)cc1OC	·	·	·	·	4	·
Cc1ccc(Cl)cc1NC(=O)COC(=O)CC1CCCCC1	31*	6	11	15	-3	22
SMILES	PAFAH2 FP inh	PAFAH1B3 inh	PAFAH1B2 inh	Apaf-1 inh	TDP2 absorb	PAFAH2 confirm
COc1ccc(CNC(=S)Nc2ccc(OC)cc2)cc1	7	4	0	-4	4	·
O=C(COC(=O)c1ccccc1F)Nc1ccc2c(c1)OCCO2	70*	8	4	3	0	52*
COC[C@@H](O)[C@H]1OCc2cccc(OC)c2[C@@H]1/C=C/c1ccccc1	·	·	·	·	-4	·
N#Cc1ccccc1NC(=O)COC(=O)c1ccc2c(c1)OCCO2	73*	7	1	-3	1	69*
CCc1sc(C(=O)Nc2ncccc2O)cc1C	30*	4	2	2	7	27
COC(=O)C1CN(CCc2ccccc2)CCS(=O)(=O)N1Cc1ccc(C)cc1 (stereo unspecified)	·	·	·	·	2	·
COc1cccc(/C=C2\SC(=S)N(NS(=O)(=O)c3ccc(C)cc3)C2=O)c1OC	33*	6	5	9	-1	22
O=C(COC(=O)C1=COCCO1)Nc1ccc(F)cc1	69*	5	2	2	4	59*
O=C(Nc1ccc(Br)cc1)c1ccco1	6	-6	1	-4	-8	·
O=c1c2cc3cc(Cl)ccc3nc2ncn1CCc1c[nH]c2ccccc12	·	·	·	·	-17	·
COc1ccc(OCC(=O)N/N=C2\CCCCc3ccccc32)cc1	2	3	-3	10	-8	·
COC(=O)c1ccc(N)cc1O	4	5	-5	11	4	·
COc1ccc(C(=O)O/N=C(/c2ccccc2)c2ccncc2)cc1OC	74*	6	14	-5	2	80*
COc1ccccc1/C=C/C(=O)OCC(=O)NCc1ccco1	62*	8	5	2	4	53*
CC(=O)Nc1cccc2c1Cc1ccccc1-2	42*	2	2	6	·	-2
CC1(C)CC(=NOC(=O)c2ccccc2)CC(C)(C)N1O	33*	8	6	2	-3	32*
Cc1ccc(S(=O)(=O)N(C)c2ccc(OC(=O)c3cccs3)cc2)cc1C	34*	11	1	9	-2	25
COc1cc(/C=C/C(=O)OCC(=O)N2CC3(C)CC2CC(C)(C)C3)ccc1O (stereo unspecified)	42*	-6	12	10	2	20
O=C(CSc1nc2ccccc2[nH]1)NN=Cc1ccccc1C(=O)O	·	·	·	·	-4	·
COC(=O)C1=C(C)N(Cc2ccccc2C(F)(F)F)C(=NCc2cccc(C(F)(F)F)c2)NC1c1ccc(F)cc1 (stereo unspecified)	·	·	·	·	-4	·
COC(=O)/C=C1\OC(C)c2ccccc21 (stereo unspecified)	·	·	·	·	-6	·
CCC(NC(=O)Cn1c(-c2ccccc2)cc(C(C)=O)c1C)c1ccccc1 (stereo unspecified)	·	·	·	·	0	·
CC(C)(C)N(Cc1cn(Cc2ccccc2)nn1)S(=O)(=O)c1ccc(F)cc1Br	·	·	·	·	10	·
O=C(COC(=O)c1ccccc1OC(F)F)Nc1ccc(N2CCCCC2)cc1	42*	10	3	18	8	37*
O=C(CCS(=O)(=O)c1ccc(F)cc1)N1CCN(c2ccccc2)CC1	32*	8	5	-6	-8	25

Screens as filed in PubChem.
